ABHD4 inh: ABHD4 inhibitors, primary screen, biochemical, fluorescence polarization, mouse | (Lyso)-N-acylphosphatidylethanolamine lipase (Mus musculus), Q8VD66 | purified mABHD4, FP-Rh probe fluorescence polarization | inhibition, % at 8.92 µM | 370,000 compounds, 0.54% hits;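 active = inhibition exceeding the mean over every tested compound plus 3 SD, cut at about 30% in these data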
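System: mouse ABHD4 enzyme, wild type / Medium: HEPES pH 7.0, NaCl, Pluronic buffer / Reagent: FP-Rh activity-based fluorescent probe / Control set: S159A mutant high control, sample median low control / Detection: fluorescence polarization with parallel and perpendicular emission, 525/598 nm / Schedule: 45 min + 60 min at 25 °C / Compound dosing: 8.92 µM, single dose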
PRMT1 inh: PRMT1 methyltransferase inhibitors, primary screen, biochemical, fluorescence polarization; Protein arginine N-methyltransferase 1 (Homo sapiens), Q99873; recombinant PRMT1, activity-based probe fluorescence polarization; inhibition, % at 2.79 µM; 370,000 compounds, 1.3% hits;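 active = inhibition above about 21% made by adding two undisclosed values, limit read from the data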
HTRA1 inh: HTRA1 serine protease inhibitors, primary screen, biochemical, fluorescence polarization, HTS | Q92743 | recombinant HTRA1, FP-rhodamine activity-based probe | inhibition, % at 5.96 µM | 340,000 compounds, 0.5% hits; in the data active = inhibition above about 36%
Target sequence (Q92743 whole entry, looked up): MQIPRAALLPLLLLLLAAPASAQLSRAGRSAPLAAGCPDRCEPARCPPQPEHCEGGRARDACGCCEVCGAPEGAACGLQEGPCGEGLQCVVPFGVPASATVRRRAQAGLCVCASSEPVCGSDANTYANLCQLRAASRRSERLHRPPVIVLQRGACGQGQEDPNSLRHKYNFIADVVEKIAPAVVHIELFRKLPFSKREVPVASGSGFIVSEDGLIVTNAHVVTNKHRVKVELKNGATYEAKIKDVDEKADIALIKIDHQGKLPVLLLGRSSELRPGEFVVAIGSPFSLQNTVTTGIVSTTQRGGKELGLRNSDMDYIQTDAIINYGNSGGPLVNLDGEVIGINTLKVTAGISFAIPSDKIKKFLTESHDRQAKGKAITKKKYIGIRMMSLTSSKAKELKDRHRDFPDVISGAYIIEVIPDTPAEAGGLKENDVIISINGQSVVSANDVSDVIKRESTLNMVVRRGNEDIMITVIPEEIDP
TCR-CD3 inh: inhibitors of human TCR-CD3 interaction, primary screen, biochemical, fluorescence, TAMRA-labeled TCR probe; T-cell receptor (TCR); inhibition, % at 9.4 µM; 360,000 compounds, 0.37% hits; in the data active = inhibition above about 19%;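 note: recombinant mutant TCR 2C K166C tagged with TAMRA read by polarization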
SIAE inh: human SIAE inhibitors, primary screen, biochemical, fluorescence polarization, FP-Rh probe, 1536-well HTS; inhibition, % at 9.66 µM; Sialate O-acetylesterase (Homo sapiens), Q9HAT2; 370,000 compounds, 0.69% hits; SIAE FP-Rh probe binding;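 active = inhibition above a cutoff: mean of compounds within the control limits plus 3 SD of those, cut at about 17% in these data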
PRMT1 inh conf: PRMT1 methyltransferase inhibitors, confirmation, biochemical, fluorescence polarization, triplicate. shares compounds with PRMT1 inh. recombinant His-PRMT1, activity-based probe fluorescence polarization. inhibition, % at 2.79 µM. 3,300 compounds, 42% hits. AID 687036, 2013;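 active = mean inhibition across replicates above the hit cutoff derived for the earlier primary screen, cut at about 22% in these data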
ABHD4 confirm: ABHD4 inhibitors, retest, confirmation, biochemical, fluorescence polarization, mouse; shares compounds with ABHD4 inh; purified mABHD4, FP-Rh probe fluorescence polarization; inhibition, % at 8.92 µM; 1,800 compounds, 55% hits; AID 720658, 2013;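 active = mean inhibition across replicates above the hit cutoff set in the primary screen, cut at about 30% in these data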
Each line names hits and unclear results; the compound was inactive in the other large screens (follow-up assays come after a bar, where shown). Shown are actives, neighbours in structure and some others; about 2.5% of the full set was active somewhere.

O=C(N/N=C/c1c(O)n(Cc2ccc(F)cc2)c(=S)[nH]c1=O)c1ccncc1	ABHD4 inh 31.9 | ABHD4 confirm 36.9
N#CC1c2ccccc2-n2nncc2CN1Cc1cc(Cl)cc(Cl)c1 (stereo not drawn)	none
c1coc(CN2Cc3ccccc3-n3nncc3C2)c1	none
Cc1ccccc1-n1c(O)c(C=Nc2ccc(N(C)C)cc2)c(=O)[nH]c1=O	ABHD4 inh 39.6, PRMT1 inh 21.2 | ABHD4 confirm inactive
S=P(NCCSCc1ccccc1)(N1CC1)N1CC1	PRMT1 inh 29 | PRMT1 inh conf inactive
COc1cc(N2CCOCC2)ccc1/C=C1\C(=O)NC(=O)N(C2CCCCC2)C1=O	PRMT1 inh 26 | PRMT1 inh conf inactive
O=C(N/N=C/C1C(=O)NC(=S)N(c2ccccc2)C1=O)c1cc(Br)c(O)c(Br)c1 (stereo not drawn)	ABHD4 inh 41.7 | ABHD4 confirm 48.0
CN1CCc2cc(O)cc3c2[C@H]1Cc1ccc(O)c(O)c1-3	ABHD4 inh 57.2, PRMT1 inh 79.4 | ABHD4 confirm inactive
Cc1cc(N2CCNC[C@@H]2C)ccc1N1CCN[C@@H](C)C1	none (no result: HTRA1 inh)
N/C(=N\N=C/c1ccc(-c2ccc(O)c(C(=O)O)c2)o1)N[N+](=O)[O-]	ABHD4 inh 35.2, PRMT1 inh 32.9 | ABHD4 confirm 42.4
CCCCCN1C(=O)c2cc(OC)ccc2[C@@]2(C(=O)OCC)Cc3cc(Cl)ccc3[C@@H]12	none (no result: HTRA1 inh)
Nc1ccc2nonc2c1[N+](=O)[O-]	PRMT1 inh 92 | PRMT1 inh conf 78
C=CCn1c(O)c(C(C)=O)c(=O)[nH]c1=O (tested in a mixture with another compound)	none
C=CCn1c(O)c(C(CC)=Nc2ccc(N(C)C)cc2)c(=O)[nH]c1=O	ABHD4 inh 43.1, PRMT1 inh 32.6 (no result: HTRA1 inh) | ABHD4 confirm inactive
COc1ccc(-n2c(=S)[nH]c3ccc(C)cc3c2=O)cc1	ABHD4 inh 32.5 | ABHD4 confirm inactive
O=C(O)c1cccc2c1NC(c1cccc([N+](=O)[O-])c1)C1CC(Sc3ccccc3[N+](=O)[O-])C(Cl)C21 (stereo not drawn)	ABHD4 inh 29.6, PRMT1 inh 22.8 | ABHD4 confirm 54.6
Cc1ccc(N=C(/N=C(\N)N[N+](=O)[O-])Nc2ccc(C)cc2)cc1	none
Cn1cc(P(=S)(c2ccccc2)c2ccccc2)c2ccccc21	none (no result: HTRA1 inh, TCR-CD3 inh)
CC1CN1P(=S)(c1ccccc1)N1CC1C (stereo not drawn)	PRMT1 inh 35.9 | PRMT1 inh conf inactive
O=C(c1ccc(Cl)cc1)C1CCCN(Cc2ccc3ncccc3c2)C1 (stereo not drawn)	none
CC(=O)n1cc(C=C2C(=O)NC(=O)NC2=O)c2ccccc21	none
COC1CCC(OC2CC(C3(C)CCC4(CC(O)C(C)C(C(C)/C=C(\C)C(=O)C(C)CC(C)C(=O)O)O4)O3)OC3(OC(C4OC(O)(CO)C(C)CC4C)CC3C)C2C)OC1C (stereo not drawn)	none
Nc1ccc2ccc3cccc[n+]3c2c1	PRMT1 inh 175 | PRMT1 inh conf 150
Cc1ccc(N2C(=O)NC(=O)/C(=C\c3cn(CC(=O)O)c4ccccc34)C2=O)cc1	none
COc1ccc2c(C)c(CCC(=O)N3C[C@H]4C[C@@H](C3)c3cccc(=O)n3C4)c(=O)oc2c1	none
O=c1[nH]c(=S)n(-c2ccccc2F)c(O)c1C=Nc1ccc(N2CCOCC2)cc1	ABHD4 inh 57.8 | ABHD4 confirm inactive
CCN(CC)c1ccc(N=Cc2c(O)n(-c3ccc(OC)cc3)c(=O)[nH]c2=O)cc1	ABHD4 inh 38.0 | ABHD4 confirm inactive
CCN1C[C@]2(OC(=O)c3ccccc3NC(C)=O)CCC(OC)C34C5C[C@H]6C(OC)[C@]5(O)[C@](O)(C[C@@H]6OC)C(C[C@@H]32)[C@H]14 (stereo partly drawn)	none
COc1ccc(/C=N/N=C(/N)N[N+](=O)[O-])c(OC)c1	none
O=c1[nH]c(=O)n(CCC2=CCCCC2)c(O)c1/C=N/Nc1cccc2ccccc12	ABHD4 inh 33.3 | ABHD4 confirm inactive
COC(=O)C1=C(c2ccc(C(C)=O)cc2)C[C@@H]2CC[C@H]1N2C(=O)NC1Cc2ccccc2C1	none (no result: ABHD4 inh, PRMT1 inh, TCR-CD3 inh, SIAE inh)
CC1(C)OC(c2ccccc2)=C/C(=C/C=C2C(=O)NC(=S)NC2=O)O1	none (no result: HTRA1 inh)
Cn1cccc1/C=C1/C(=O)NC(=S)N(Cc2ccc(F)cc2)C1=O	ABHD4 inh 49.2, PRMT1 inh 26.8, HTRA1 inh 45.0 | PRMT1 inh conf 64.7 | ABHD4 confirm 57.2
O=C(O)Cn1cc(/C=C2\C(=O)NC(=O)N(Cc3ccco3)C2=O)c2ccccc21	PRMT1 inh 27.5 | PRMT1 inh conf inactive
O=C1NCN(c2ccccc2)C12CCN(C(c1cccc3ccccc13)c1nnnn1-c1ccc3c(c1)OCCO3)CC2 (stereo not drawn)	none (no result: HTRA1 inh)
COc1ccc(N2C(=O)/C(=C/c3ccc(OC)c(OC)c3)C(=O)NC2=S)cc1	PRMT1 inh 41.1 | PRMT1 inh conf 49.0
C[C@]12C[C@H](O)[C@@H](O)CC1=CCC1C2CC[C@@]2(C)C1CC[C@@H]2O (stereo partly drawn)	none
CC(=O)N1CCN(c2ccc(N=Cc3c(O)n(-c4ccc(Cl)cc4)c(=O)[nH]c3=O)cc2)CC1	ABHD4 inh 41.5 | ABHD4 confirm inactive
CNS(=O)(=O)c1ccc(-c2ccc(C=C3C(=O)NC(=O)NC3=O)o2)cc1	none
Cn1cnc([N+](=O)[O-])c1Sc1ccc([N+](=O)[O-])cc1	PRMT1 inh 48 | PRMT1 inh conf inactive
CCOC(=O)[C@]12Cc3cc4ccccc4cc3[C@H]1N(Cc1ccccc1)C(=O)c1cc(OC)ccc12	none (no result: HTRA1 inh)
CC(=O)OC1C=CC2[C@H]3Cc4ccc(O)c5c4[C@@]2(CCN3C)C1O5 (stereo partly drawn)	none
COc1cccc(C(=O)NCCN2CCC3(CC2)C(=O)NCN3c2ccccc2)c1	none (no result: HTRA1 inh)
C=C1C(=O)OC2CC3(C)OC3CCC(C)=CC(OC(C)=O)C12 (stereo not drawn)	none
O=C1NC(=O)C(=Cc2ccc(SC3CCCCC3)o2)C(=O)N1	PRMT1 inh 26.4 | PRMT1 inh conf inactive
CCCCN1C(=O)/C(=C/C=C/c2ccco2)C(=O)NC1=S	PRMT1 inh 39.3 | PRMT1 inh conf 43.7
CCOC(=O)c1cc(C)sc1/N=C/C1C(=O)NC(=S)NC1=O	PRMT1 inh 86 | PRMT1 inh conf inactive
S=P(c1ccccc1)(c1ccccc1)c1c[n+](Cc2ccccc2)c2ccccn12	none (no result: HTRA1 inh, TCR-CD3 inh)
COC(=O)C1=C(c2ccc(OCc3ccccc3)cc2)C[C@@H]2CC[C@H]1N2C(=O)NCc1ccc(OC)c(OC)c1	ABHD4 inh 46.0 | ABHD4 confirm 58.0
